Experimental data taken from ChEMBL document CHEMBL2311531, “Synthesis and antioxidant activities of 2-oxo-quinoline-3-carbaldehyde Schiff-base derivatives” (Bioorg Med Chem Lett, 2013).

Columns and labels:
Type in all cases: functional
[1] = Antioxidant activity assessed as DPPH scavenging activity after 30 mins by spectrophotometry
Summary of the method: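 Sample in DMF at several concentrations added to 0.004% (w/v) DPPH in ethanol, incubated at 37 °C, A517 read after 30 min. Scavenging % = (Acontrol − Atest)/Acontrol × 100, control lacking scavenger. Triplicate; IC50 as concentration scavenging 50% of radicals.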

[2] = Antioxidant activity assessed as hydroxyl radical scavenging activity after 1 hr by spectrophotometry
Summary of the method: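 Salicylate method: 20 mM sodium salicylate, 1.5 mM FeSO4, sample at various concentrations and 6 mM H2O2 (stock levels) mixed, held 1 h in 37 °C water bath, A510 read against blank. Scavenging % from absorbance with vs without sample; triplicate; IC50 as concentration scavenging 50% of radicals.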

[3] = Antioxidant activity assessed as ABTS radical scavenging activity after 3 mins by spectrophotometry
Summary of the method: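 ABTS radical cation from 2 mM ABTS stock in PBS pH 7.4 reacted with 70 mM K2S2O8, standing in dark at room temperature 15-16 h; diluted with PBS to A734 0.700 ± 0.030. Sample solutions at several concentrations mixed with radical solution, absorbance read after 3 min at ambient temperature; PBS blank. Triplicate; IC50 as concentration scavenging 50% of radicals.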

[4] = Antioxidant activity assessed as superoxide anion radical scavenging activity after 5 mins by spectrophotometry
Summary of the method: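 Pyrogallol autoxidation at room temperature: sample in DMF at various concentrations added to 0.05 M Tris-HCl with 30 mM 1,2,3-trihydroxybenzene (stock), 5 min reaction, stopped with 8.0 M HCl (stock), A320 read against blank. Scavenging % from absorbance with vs without sample; triplicate; IC50 as concentration scavenging 50% of radicals.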

Molecule `Cc1ccc2[nH]c(=O)c(/C=N/N)cc2c1` has an IC50 ([1]; read-out: IC50) of 641 µM, an IC50 ([2]; read-out: IC50) of 790 µM and an IC50 [3] of 11.3 µM. It also gave an IC50 ([4]; read-out: IC50) of 153 µM.

Work on `Cc1ccc2[nH]c(=O)c(/C=N/NC(=O)CS(N)(=O)=O)cc2c1` yielded an IC50 ([1]; read-out: IC50) of 3350 µM, an IC50 ([2]; read-out: IC50) of 5830 µM and an IC50 [3] of 9.17 µM. It also gave an IC50 ([4]; read-out: IC50) of 147 µM.

In the case of `Cc1ccc2[nH]c(=O)c(/C=N/c3ccc(O)cc3)cc2c1`, the IC50 ([1]; read-out: IC50) is reported as 88.5 µM, the IC50 [2] is reported as “Not Active” and the IC50 [3] is reported as 5.24 µM. It also gave an IC50 ([4]; read-out: IC50) of 235 µM.

`O=c1[nH]c2ccccc2cc1/C=N/c1ccccc1O` gave an IC50 ([1]; read-out: IC50) of 22.8 µM, an IC50 ([2]; read-out: IC50) of 1660 µM and an IC50 [3] of 11.7 µM. For the same molecule, the IC50 ([4]; read-out: IC50) was 237 µM.

Molecule `O=c1[nH]c2ccccc2cc1/C=N/Nc1ccccc1` has an IC50 ([1]; read-out: IC50) of 76.5 µM, an IC50 ([2]; read-out: IC50) of 1000 µM and an IC50 [3] of 11.8 µM. For the same molecule, the IC50 ([4]; read-out: IC50) was 306 µM.

`NS(=O)(=O)c1ccc(/N=C/c2cc3ccccc3[nH]c2=O)cc1` showed an IC50 ([1]; read-out: IC50) of 266 µM, an IC50 ([2]; read-out: IC50) of 266 µM and an IC50 [3] of 1610 µM. The IC50 ([4]; read-out: IC50) was 169 µM.

`Cc1ccc2[nH]c(=O)c(/C=N/CCO)cc2c1` gave an IC50 ([1]; read-out: IC50) of 498 µM, an IC50 ([2]; read-out: IC50) of 4180 µM and an IC50 [3] of 1190 µM. The IC50 ([4]; read-out: IC50) was 1480 µM.

In the case of `Cc1ccc2[nH]c(=O)c(/C=N/c3ccc(S(N)(=O)=O)cc3)cc2c1`, the IC50 [1] is reported as “Not Active”, the IC50 [2] is reported as “Not Active” and the IC50 [3] is reported as 1200 µM. For the same molecule, the IC50 ([4]; read-out: IC50) was 258 µM.

With `O=c1[nH]c2ccccc2cc1/C=N/CCO` the IC50 [1] was “Not Active”, the IC50 ([2]; read-out: IC50) was 3310 µM and the IC50 [3] was 1210 µM. For the same molecule, the IC50 ([4]; read-out: IC50) was 467 µM.

With `CCCC/N=C/c1cc2cc(C)ccc2[nH]c1=O` the IC50 ([1]; read-out: IC50) was 63.2 µM, the IC50 ([2]; read-out: IC50) was 3560 µM and the IC50 [3] was 43.3 µM. For the same molecule, the IC50 ([4]; read-out: IC50) was 379 µM.

For `O=C(O)c1ccc(/N=C/c2cc3ccccc3[nH]c2=O)cc1`, the IC50 ([1]; read-out: IC50) was 1660 µM, the IC50 [2] was “Not Active” and the IC50 [3] was 438 µM. It also gave an IC50 ([4]; read-out: IC50) of 381 µM.

`Cc1ccc2[nH]c(=O)c(/C=N/O)cc2c1` gave an IC50 ([1]; read-out: IC50) of 160 µM, an IC50 ([2]; read-out: IC50) of 1980 µM and an IC50 [3] of 38.9 µM. For the same molecule, the IC50 ([4]; read-out: IC50) was 389 µM.

For `Cc1ccc2[nH]c(=O)c(/C=N/Cc3ccccc3)cc2c1`, the IC50 [1] was “Not Active”, the IC50 ([2]; read-out: IC50) was 6920 µM and the IC50 [3] was 607 µM. For the same molecule, the IC50 ([4]; read-out: IC50) was 310 µM.

`N/N=C/c1cc2ccccc2[nH]c1=O` gave an IC50 ([1]; read-out: IC50) of 729 µM, an IC50 ([2]; read-out: IC50) of 365 µM and an IC50 [3] of 20.6 µM. The IC50 ([4]; read-out: IC50) was 184 µM.

Work on `O=c1[nH]c2ccccc2cc1/C=N/Nc1ccc([N+](=O)[O-])cc1` yielded an IC50 ([1]; read-out: IC50) of 170 µM, an IC50 ([2]; read-out: IC50) of 245 µM and an IC50 [3] of 11.4 µM. For the same molecule, the IC50 [4] was “Not Active”.

For `O=c1[nH]c2ccccc2cc1/C=N/c1ccc(O)cc1`, the IC50 ([1]; read-out: IC50) was 92.1 µM, the IC50 [2] was “Not Active” and the IC50 [3] was 7.15 µM. The IC50 ([4]; read-out: IC50) was 306 µM.

With `CCCC/N=C/c1cc2ccccc2[nH]c1=O` the IC50 ([1]; read-out: IC50) was 439 µM, the IC50 ([2]; read-out: IC50) was 7680 µM and the IC50 [3] was 1810 µM. It also gave an IC50 ([4]; read-out: IC50) of 246 µM.

Work on `Cc1ccc2[nH]c(=O)c(/C=N/NC(=O)Cc3ccncc3)cc2c1` yielded an IC50 ([1]; read-out: IC50) of 3580 µM, an IC50 ([2]; read-out: IC50) of 4690 µM and an IC50 [3] of 882 µM. For the same molecule, the IC50 ([4]; read-out: IC50) was 209 µM.

For `Cc1ccc2[nH]c(=O)c(/C=N/Nc3ccc([N+](=O)[O-])cc3[N+](=O)[O-])cc2c1`, the IC50 [1] was “Not Active”, the IC50 ([2]; read-out: IC50) was 749 µM and the IC50 [3] was 144 µM. The IC50 [4] was “Not Active”.

`O=c1[nH]c2ccccc2cc1/C=N/O` gave an IC50 ([1]; read-out: IC50) of 118 µM, an IC50 ([2]; read-out: IC50) of 2010 µM and an IC50 [3] of 31.8 µM. The IC50 ([4]; read-out: IC50) was 463 µM.

In the case of `Cc1ccc2[nH]c(=O)c(/C=N/c3ccccc3O)cc2c1`, the IC50 ([1]; read-out: IC50) is reported as 26.2 µM, the IC50 ([2]; read-out: IC50) is reported as 1350 µM and the IC50 [3] is reported as 8.24 µM. The IC50 ([4]; read-out: IC50) was 286 µM.

`O=C1O[C@H]([C@@H](O)CO)C(O)=C1O` [ASCORBIC ACID] showed an IC50 ([1]; read-out: IC50) of 43.8 µM, an IC50 ([2]; read-out: IC50) of 73.8 µM and an IC50 [3] of 12.8 µM. For the same molecule, the IC50 ([4]; read-out: IC50) was 15.6 µM.

In the case of `Cc1ccc2[nH]c(=O)c(/C=N/Nc3ccccc3)cc2c1`, the IC50 ([1]; read-out: IC50) is reported as 62.4 µM, the IC50 ([2]; read-out: IC50) is reported as 1470 µM and the IC50 [3] is reported as 8.47 µM. The IC50 ([4]; read-out: IC50) was 309 µM.

Molecule `Cc1cc(C(C)(C)C)c(O)c(C(C)(C)C)c1` [BUTYLATED HYDROXYTOLUENE] has an IC50 ([1]; read-out: IC50) of 65.8 µM, an IC50 ([2]; read-out: IC50) of 24700 µM and an IC50 [3] of 37 µM. It also gave an IC50 ([4]; read-out: IC50) of 254 µM.

With `Cc1ccc2[nH]c(=O)c(/C=N/c3ccc(C(=O)O)cc3)cc2c1` the IC50 [1] was “Not Active”, the IC50 [2] was “Not Active” and the IC50 [3] was 222 µM. For the same molecule, the IC50 ([4]; read-out: IC50) was 409 µM.

`Cc1ccc2[nH]c(=O)c(/C=N/Nc3ccc([N+](=O)[O-])cc3)cc2c1` showed an IC50 ([1]; read-out: IC50) of 109 µM, an IC50 ([2]; read-out: IC50) of 350 µM and an IC50 [3] of 8.25 µM. For the same molecule, the IC50 [4] was “Not Active”.

`O=c1[nH]c2ccccc2cc1/C=N/Nc1ccc([N+](=O)[O-])cc1[N+](=O)[O-]` gave an IC50 ([1]; read-out: IC50) of 190 µM, an IC50 ([2]; read-out: IC50) of 375 µM and an IC50 [3] of 142 µM. The IC50 [4] was “Not Active”.

Molecule `NS(=O)(=O)CC(=O)N/N=C/c1cc2ccccc2[nH]c1=O` has an IC50 ([1]; read-out: IC50) of 1290 µM, an IC50 ([2]; read-out: IC50) of 8730 µM and an IC50 [3] of 8.91 µM. It also gave an IC50 ([4]; read-out: IC50) of 256 µM.

With `O=c1[nH]c2ccccc2cc1/C=N/Cc1ccccc1` the IC50 [1] was “Not Active”, the IC50 ([2]; read-out: IC50) was 3140 µM and the IC50 [3] was 368 µM. The IC50 ([4]; read-out: IC50) was 329 µM.

In the case of `O=C(Cc1ccncc1)N/N=C/c1cc2ccccc2[nH]c1=O`, the IC50 ([1]; read-out: IC50) is reported as 2850 µM, the IC50 ([2]; read-out: IC50) is reported as 5090 µM and the IC50 [3] is reported as 485 µM. It also gave an IC50 ([4]; read-out: IC50) of 197 µM.
